Reference: ChEMBL document CHEMBL1143122, “Novel analogs of D-e-MAPP and B13. Part 1: synthesis and evaluation as potential anticancer agents” (Bioorg Med Chem, 2008)

Columns and labels:
Type in all cases: functional
RPMI-8226 = assay: Antiproliferative activity against human RPMI8226 cells after 48 hrs; conditions: RPMI-8226, 48 h
How it was run: (§1)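 NCI 60-cell screen. Cells were grown in RPMI 1640 with 5% FBS and 2 mM L-glutamine, then plated at 5,000–40,000 cells/well according to doubling time and preincubated for 24 h at 37 °C in 5% CO2. Compounds were dissolved in DMSO at 400× the top final concentration and tested at five 10-fold dilutions from 10−4 to 10−8 M for 48 h. Growth was read spectrophotometrically; GI50 is 50% net protein reduction.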

786-0 = assay: Antiproliferative activity against human 786-0 cells after 48 hrs; conditions: 786-0, 48 h; how it was run: as §1
DU-145 = assay: Antiproliferative activity against human DU145 cells after 48 hrs; conditions: DU-145, 48 h; how it was run: as §1
A549 = assay: Antiproliferative activity against human A549 cells after 48 hrs; conditions: A549, 48 h; how it was run: as §1
COLO 205 = assay: Antiproliferative activity against human COLO205 cells after 48 hrs; conditions: COLO 205, 48 h; how it was run: as §1
SK-MEL-2 = assay: Antiproliferative activity against human SKMEL2 cells after 48 hrs; conditions: SK-MEL-2, 48 h; how it was run: as §1
NCI-H522 = assay: Antiproliferative activity against human NCI-H522 cells after 48 hrs; conditions: NCI-H522, 48 h; how it was run: as §1
SF-295 = assay: Antiproliferative activity against human SF295 cells after 48 hrs; conditions: SF-295, 48 h; how it was run: as §1
SF-539 = assay: Antiproliferative activity against human SF539 cells after 48 hrs; conditions: SF-539, 48 h; how it was run: as §1
U-251 = assay: Antiproliferative activity against human U251 cells after 48 hrs; conditions: U-251, 48 h
How it was run: (§2)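 NCI 60-cell-line screen. Lines grown in RPMI 1640 with 5% fetal bovine serum and 2 mM L-glutamine, plated at 5,000–40,000 cells/well according to doubling time, left 24 h at 37 °C in 5% CO2. Drug stocks in DMSO at 400-fold the top final concentration. Five 10-fold dilutions, 10−4 to 10−8 M, incubated 48 h. Growth read spectrophotometrically as net protein; GI50 taken as 50% reduction.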

BT-549 = assay: Antiproliferative activity against human BT549 cells after 48 hrs; conditions: BT-549, 48 h; how it was run: as §1
MDA-MB-435 = assay: Antiproliferative activity against human MDA-MB-435 cells after 48 hrs; conditions: Homo sapiens, MDA-MB-435, 48 h; how it was run: as §1
PC-3 = assay: Antiproliferative activity against human PC3 cells after 48 hrs; conditions: PC-3, 48 h; how it was run: as §1
HOP-92 = assay: Antiproliferative activity against human HOP92 cells after 48 hrs; conditions: HOP-92, 48 h; how it was run: as §1
Malme-3M = assay: Antiproliferative activity against human MALME3M cells after 48 hrs; how it was run: as §1
HCT-116 = assay: Antiproliferative activity against human HCT116 cells after 48 hrs; conditions: HCT-116, 48 h; how it was run: as §1
NCI-H23 = assay: Antiproliferative activity against human NCI-H23 cells after 48 hrs; conditions: NCI-H23, 48 h; how it was run: as §1
ACHN = assay: Antiproliferative activity against human ACHN cells after 48 hrs; how it was run: as §1
OVCAR-4 = assay: Antiproliferative activity against human OVCAR4 cells after 48 hrs; conditions: OVCAR-4, 48 h; how it was run: as §1
SK-MEL-28 = assay: Antiproliferative activity against human SKMEL28 cells after 48 hrs; conditions: SK-MEL-28, 48 h; how it was run: as §1
SF-268 = assay: Antiproliferative activity against human SF268 cells after 48 hrs; conditions: SF-268, 48 h; how it was run: as §1
SK-OV-3 = assay: Antiproliferative activity against human SKOV3 cells after 48 hrs; conditions: SK-OV-3, 48 h; how it was run: as §1
[1] = Antiproliferative activity against human NCI-ADR-RES cells after 48 hrs; how it was run: as §1
TK-10 = assay: Antiproliferative activity against human TK10 cells after 48 hrs; conditions: TK-10, 48 h; how it was run: as §2
MDA-MB-231 = assay: Antiproliferative activity against human MDA-MB-231 cells after 48 hrs; conditions: MDA-MB-231, 48 h; how it was run: as §1
UO-31 = assay: Antiproliferative activity against human UO31 cells after 48 hrs; conditions: UO-31, 48 h; how it was run: as §2
NCI-H460 = assay: Antiproliferative activity against human NCI-H460 cells after 48 hrs; conditions: NCI-H460, 48 h; how it was run: as §1
A498 = assay: Antiproliferative activity against human A498 cells after 48 hrs; conditions: A498, 48 h; how it was run: as §1
MOLT-4 = assay: Antiproliferative activity against human MOLT4 cells after 48 hrs; conditions: MOLT-4, 48 h; how it was run: as §1
HCC 2998 = assay: Antiproliferative activity against human HCC2998 cells after 48 hrs; conditions: HCC 2998, 48 h; how it was run: as §1
LOX IMVI = assay: Antiproliferative activity against human LOXIMVI cells after 48 hrs; how it was run: as §1
K562 = assay: Antiproliferative activity against human K562 cells after 48 hrs; conditions: K562, 48 h; how it was run: as §1
[2] = read-out: Log LC50 (the source's name) (converted)

`CCCCCCCCCCCCCCN[C@H](CO)[C@H](O)c1ccccc1` showed a GI50 (RPMI-8226) of 1.66 µM, a CC50 (RPMI-8226; [2]) of 7.76 µM and a TGI (RPMI-8226; read-out: Log TGI (converted)) of 3.63 µM. For the same compound, the GI50 (786-0) was 1.62 µM, the CC50 (786-0; [2]) was 5.62 µM and the TGI (786-0; read-out: Log TGI (converted)) was 3.02 µM. It also gave a GI50 (DU-145) of 1.66 µM, a CC50 (DU-145; [2]) of 6.17 µM and a TGI (DU-145; read-out: Log TGI (converted)) of 3.16 µM. The GI50 (A549) was 1.7 µM, the CC50 (A549; [2]) was 6.03 µM and the TGI (A549; read-out: Log TGI (converted)) was 3.24 µM. The GI50 (COLO 205) was 1.86 µM, the CC50 (COLO 205; [2]) was 6.17 µM and the TGI (COLO 205; read-out: Log TGI (converted)) was 3.39 µM. The GI50 (SK-MEL-2) was 2.14 µM, the LC50 (SK-MEL-2) was > 100 µM and the TGI (SK-MEL-2; read-out: Log TGI (converted)) was 4.79 µM. The GI50 (NCI-H522) was 2 µM, the TGI (NCI-H522; read-out: Log TGI (converted)) was 3.8 µM and the GI50 (SF-295) was 1.86 µM. It also gave an LC50 (SF-295) of 6.76 µM, a TGI (SF-295; read-out: Log TGI (converted)) of 3.55 µM and a GI50 (SF-539) of 1.55 µM. The LC50 (SF-539) was 6.03 µM, the TGI (SF-539; read-out: Log TGI (converted)) was 3.09 µM and the GI50 (U-251) was 1.78 µM. For the same compound, the CC50 (U-251; [2]) was 5.62 µM, the TGI (U-251; read-out: Log TGI (converted)) was 3.16 µM and the GI50 (BT-549) was 1.29 µM. The LC50 (BT-549) was 5.5 µM, the TGI (BT-549; read-out: Log TGI (converted)) was 2.63 µM and the GI50 (MDA-MB-435) was 1.78 µM. For the same compound, the LC50 (MDA-MB-435) was 5.62 µM, the TGI (MDA-MB-435; read-out: Log TGI (converted)) was 3.16 µM and the GI50 (PC-3) was 1.58 µM. It also gave an LC50 (PC-3) of 5.5 µM, a TGI (PC-3; read-out: Log TGI (converted)) of 2.95 µM and a GI50 (HOP-92) of 1.41 µM. The LC50 (HOP-92) was 5.89 µM, the TGI (HOP-92; read-out: Log TGI (converted)) was 2.88 µM and the GI50 (Malme-3M) was 2.09 µM. The LC50 (Malme-3M) was 9.55 µM, the TGI (Malme-3M; read-out: Log TGI (converted)) was 3.8 µM and the GI50 (HCT-116) was 1.74 µM. For the same compound, the LC50 (HCT-116) was 5.62 µM, the TGI (HCT-116; read-out: Log TGI (converted)) was 3.16 µM and the GI50 (NCI-H23) was 3.55 µM. It also gave a CC50 (NCI-H23; [2]) of 64.6 µM, a TGI (NCI-H23; read-out: Log TGI (converted)) of 9.77 µM and a GI50 (ACHN) of 1.74 µM. For the same compound, the CC50 (ACHN; [2]) was 5.62 µM, the TGI (ACHN; read-out: Log TGI (converted)) was 3.16 µM and the GI50 (OVCAR-4) was 1.91 µM. The TGI (OVCAR-4; read-out: Log TGI (converted)) was 3.8 µM, the GI50 (SK-MEL-28) was 1.82 µM and the LC50 (SK-MEL-28) was 5.62 µM. For the same compound, the TGI (SK-MEL-28; read-out: Log TGI (converted)) was 3.24 µM, the GI50 (SF-268) was 1.66 µM and the TGI (SF-268; read-out: Log TGI (converted)) was 3.24 µM. It also gave a GI50 (SK-OV-3) of 6.76 µM, a CC50 (SK-OV-3; [2]) of 79.4 µM and a TGI (SK-OV-3; read-out: Log TGI (converted)) of 24.5 µM. For the same compound, the GI50 [1] was 2.09 µM, the LC50 [1] was 6.92 µM and the TGI ([1]; read-out: Log TGI (converted)) was 3.8 µM. For the same compound, the GI50 (TK-10) was 2 µM, the CC50 (TK-10; [2]) was 13.8 µM and the TGI (TK-10; read-out: Log TGI (converted)) was 4.68 µM. It also gave a GI50 (MDA-MB-231) of 1.74 µM, an LC50 (50% lethal concentration) (MDA-MB-231) of 6.61 µM and a TGI (MDA-MB-231; read-out: Log TGI (converted)) of 3.39 µM. The GI50 (UO-31) was 3.8 µM, the LC50 (UO-31) was 79.4 µM and the TGI (UO-31; read-out: Log TGI (converted)) was 17.8 µM. For the same compound, the GI50 (NCI-H460) was 1.86 µM, the TGI (NCI-H460; read-out: Log TGI (converted)) was 3.47 µM and the GI50 (A498) was 18.2 µM. The CC50 (A498; [2]) was > 100 µM, the TGI (A498; read-out: Log TGI (converted)) was 42.7 µM and the GI50 (MOLT-4) was 2.09 µM. For the same compound, the GI50 (HCC 2998) was 1.66 µM, the CC50 (HCC 2998; [2]) was 5.62 µM and the TGI (HCC 2998; read-out: Log TGI (converted)) was 3.09 µM. The GI50 (LOX IMVI) was 1.78 µM, the LC50 (LOX IMVI) was 5.75 µM and the TGI (LOX IMVI; read-out: Log TGI (converted)) was 3.16 µM. The GI50 (K562) was 2.24 µM, the LC50 (K562) was > 100 µM and the TGI (K562; read-out: Log TGI (converted)) was 4.9 µM.
